Source: ChEMBL document CHEMBL3627638, “Mixed up minor groove binders: Convincing A·T specific compounds to recognize a G·C base pair” (Bioorg Med Chem Lett, 2015)
Activity calls are given as the source filed them. The calls are words filed in the database; no cut-off is given here.

What was measured:
Nucleic Acid [1] = test: Binding affinity to hairpin oligomer duplex A4T4 DNA (unknown origin) assessed as change in melting temperature at 2:1 drug/DNA ratio by spectrophotometry; assay type: nucleic-acid assay
Nucleic Acid [2] = test: Binding affinity to hairpin oligomer duplex A4GT4 DNA (unknown origin) assessed as change in melting temperature at 2:1 drug/DNA ratio by spectrophotometry; assay type: nucleic-acid assay
Nucleic Acid [3] = test: Binding affinity to hairpin oligomer duplex A4GCT4 DNA (unknown origin) assessed as change in melting temperature at 2:1 drug/DNA ratio by spectrophotometry; assay type: nucleic-acid assay
Nucleic Acid [4] = test: Binding affinity to biotinylated-hairpin oligomer duplex A4GT4 DNA (unknown origin) by surface plasmon resonance method in presence of 0.1 M Na+ ion; assay type: nucleic-acid assay, Homo sapiens
Method in brief: (§1)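 SPR sensorgrams recorded for ligand injected over immobilized hairpin DNA at a concentration series: 2, 3, 5, 7, 10 and 15 nM for A4GT4, higher concentrations for A4IT4 and A4T4.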

Nucleic Acid [5] = test: Binding affinity to biotinylated-hairpin oligomer duplex A4T4 DNA (unknown origin) by surface plasmon resonance method; assay type: nucleic-acid assay; conditions: Homo sapiens; method in brief: as §1
Nucleic Acid [6] = test: Binding affinity to biotinylated-hairpin oligomer duplex A4GCT4 DNA (unknown origin) by surface plasmon resonance method; assay type: nucleic-acid assay; conditions: Homo sapiens
Nucleic Acid [7] = test: Binding affinity to biotinylated-hairpin oligomer duplex A4IT4 DNA (unknown origin) by surface plasmon resonance method; assay type: nucleic-acid assay, Homo sapiens; method in brief: as §1
Nucleic Acid [8] = test: Binding affinity to hairpin oligomer duplex A4GT4 DNA (unknown origin) at 4:1 drug/DNA ratio by ESI mass spectrometry; assay type: nucleic-acid assay; conditions: Homo sapiens
Method in brief: (§2)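 Competition ESI-MS run on a mixture of DNA sequences with a pure GC sequence as non-binding internal standard. Ligand was titrated at 1:1, 2:1 and 4:1 mole ratios to each single sequence (e.g. 10 μM ligand to 5 μM DNA). Relative peak intensities of free DNA and ligand-DNA complexes were compared.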

Nucleic Acid [9] = test: Binding affinity to hairpin oligomer duplex A4GCT4 DNA (unknown origin) by ESI mass spectrometry; assay type: nucleic-acid assay; conditions: Homo sapiens
Nucleic Acid [10] = test: Binding affinity to hairpin oligomer duplex A4GT4 DNA (unknown origin) by circular dichroism method; assay type: nucleic-acid assay; conditions: Homo sapiens
Method in brief: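 Ligand titrated incrementally into the DNA, with CD spectra followed in the DNA region (230 to 290 nm).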

DNA [11] = test: Binding affinity to AATTCAATT-AATTGAATT DNA fragment (unknown origin) by DNaseI footprinting analysis; assay type: nucleic-acid assay; conditions: Homo sapiens
DNA [12] = test: Binding affinity to AATTGCAATT-AATTGCAATT DNA fragment (unknown origin) by DNaseI footprinting analysis; assay type: nucleic-acid assay; conditions: Homo sapiens
DNA [13] = test: Binding affinity to A4CT4-A4GT4 DNA fragment (unknown origin) by DNaseI footprinting analysis; assay type: nucleic-acid assay; conditions: Homo sapiens
Nucleic Acid [14] = test: Binding affinity to hairpin oligomer duplex A4T4 DNA (unknown origin) at 4:1 drug/DNA ratio by ESI mass spectrometry; assay type: nucleic-acid assay; conditions: Homo sapiens; method in brief: as §2

SMILES | ΔTm (Nucleic Acid [1]) [°C] | ΔTm (Nucleic Acid [2]) [°C] | ΔTm (Nucleic Acid [3]) [°C] | Kd (Nucleic Acid [4]) [nM] | Activity (Nucleic Acid [5]) | Activity (Nucleic Acid [6]) | Kd (Nucleic Acid [7]) [nM] | Activity (Nucleic Acid [8]) | Activity (Nucleic Acid [9]) | Activity (Nucleic Acid [10]) | Activity (DNA [11]) | Activity (DNA [12]) | Activity (DNA [13]) | Activity (Nucleic Acid [14])
CN1CCN(c2ccc3nc(-c4ccc(OCc5cccc(COc6ccc(-c7nc8ccc(N9CCN(C)CC9)cc8[nH]7)cc6)n5)cc4)[nH]c3c2)CC1 | 14 | 19 | 6 |  |  |  |  |  |  |  |  |  |  | 
N=C(N)c1ccc2nc(-c3ccc(OCc4cccc(COc5ccc(-c6nc7ccc(C(=N)N)cc7[nH]6)cc5)n4)cc3)[nH]c2c1 | 15 | 22 | 8 | 0.015 | Active | inactive | 1.2 | Active | inactive | Active | Active | inactive | Active | 
N=C(N)c1ccc2nc(-c3ccc(-c4cccc(-c5ccc(-c6nc7ccc(C(=N)N)cc7[nH]6)cc5)n4)cc3)[nH]c2c1 | 24 | 19 | 5 |  |  |  |  | Active | inactive |  |  |  |  | Active
N=C(N)c1ccc2nc(-c3ccc(OCc4cccc(COc5ccc(-c6nc7ccc(C(=N)N)cc7[nH]6)cc5)c4)cc3)[nH]c2c1 | 21 | 17 | < 1 |  |  |  |  | Active | inactive |  | Active | Active | Active | Active
